Experimental data from the EternaBench riboswitch data.

System: MS2 coat protein
Experiment: apparent Kd, MS2 coat protein; higher = weaker binding; RNA-MaP array; theophylline 2 mM where present
How it was run: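 Green signal was scaled to red-channel RNA signal and control-cluster median Fmax, and the apparent Kd was taken as the median of filtered per-cluster binding-curve fits. The binding series used SNAP-549-labelled MS2 coat protein from 0.7 or 1.5 nM, doubling to 3 µM, on designs transcribed by stalled E. coli RNA polymerase on Illumina sequencing-chip clusters. Each series ran without and then with constant ligand in 100 mM Tris-HCl pH 7.5, 80 mM KCl, 4 mM MgCl2, BSA, DTT, yeast tRNA and Tween-20.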

[1] = designed as: OFF switch for theophylline, no ligand
[2] = ligand present: theophylline, designed as: OFF switch for theophylline
[3] = designed as: ON switch for theophylline, no ligand
[4] = ligand present: theophylline, designed as: ON switch for theophylline

Sequence | apparent Kd [1] [nM] | apparent Kd [2] [nM] | apparent Kd [3] [nM] | apparent Kd [4] [nM]
ACGUCCGGAUUAAUCGUGGGCAUGGUCGAUACCAGUAUUUUAAUCUACCCUUGGCAGCGACAUGAGGAUCACCCAUGUGCGAUGA | 16.7 | 30.9 | – | –
GAGCUGAUGUAGAGCGAAUAUACGAGAGAUACCAGUACAGAAAUGUACCCUUGGCAGCUCAACUUUACAUGAGGAUCACCCAUGU | 13.8 | 15.3 | – | –
GGGUAUGAUCCGGAUACCAGCGAACAUGAGGAUCACCCAUGUGACCUAAGAUAGGCUAAACGCCCUUGGCAGCCGAGAUUGCGUU | – | – | 48.4 | 31.5
AAAUAAAUAACUGAUACCAGUGUACUGACAUGAGGAUCACCCAUGUUGGGUUUUGUUGUACACCCUUGGCAGCAGAAAUAUAAAA | 35.3 | 73 | – | –
ACAUGAGGAUCACCCAUGUCUGCCACUGAUACCAGCGGAAGCCCACGCCCUUGGCAGCAGAACAUGAGGAUCACCCAUGUAGGCU | – | – | 232 | 198
ACCUCACUCUCUGAUACCAGCUAACAACAUGAGGAUCACCCAUGUCAGACUUGUAUUGAUAGCCCUUGGCAGCAGAGGUAACUGC | 16.2 | 31.3 | – | –
UUAGAUAUGACAGAUACCAGCGUGUUAUAAAACAUGAGGAUCACCCAUGUAGUGAUCGAGCGCCCUUGGCAGCUGGUGUGUUUGG | – | – | 69.6 | 208
AGAUUACAUGUUUUAAUACGGAAAACUGAUACCAGUGUAUCUAUUCACCCUUGGCAGCAGCAACAUGAGGAUCACCCAUGUAUUA | – | – | 19.2 | 19.2
ACAUGAGGAUCACCCAUGUUCCUCGCCGAUACCAGUGAAGAAGAACGCCCUUGGCAGCGGAAAGAAUAUUUUGGAGAUGAGAUAU | 204 | 270 | – | –
CGAACAAAACUAAAUAAACAACUGGGUGAUACCAGUACAUGUGCGUACCCUUGGCAGCAUCCGGCCACAUGAGGAUCACCCAUGU | – | – | 64.7 | 119
UUCUACAUGAGGAUCACCCAUGUGGGUGAUACCAGCACUUUUUGGUGCCCUUGGCAGCACAUGAGAAUACCGUACGAUCGGCGAU | – | – | 265 | 700
CAUGGGUGGGUGCUGCCACCCAUUGGUGAUACCAGCAUCGAAAGAUGCCCUUGGCAGCACCAACAUGAGGAUCACCCAUGUAAUA | – | – | 118 | 320
CAUACUUUAGUAUGUUAUGUGGACAGUGAUACCAGAUACGAAAGUAUCCCUUGGCAGCACAACAUGAGGAUCACCCAUGUAUUUU | – | – | 23 | 13.6
AGCGAUAUGCAUGAUACCAGCUACAUGAGGAUCACCCAUGUACGUCAGUAAUGACUGUGUAGCCCUUGGCAGCAUAGAGCAUGUA | 25.5 | 33 | – | –
GAGGAUCAAGUAGAUACCAGCACAUGAGGAUCACCCAUGUAAUGGUGUCCCUCAAGAACGUGCCCUUGGCAGCUACUAUCAAAAU | 16.3 | 16.3 | – | –
UUUGAUAUGACAGAUACCAGCGUGUUGUUGAACAUGAGGAUCACCCAUGUAGUGAUCAAGCGCCCUUGGCAGCUGGUGUGUUAGG | – | – | 125 | 82.7
GUACAUGAGGAUCACCCAUGUGGUAGGGAUACCAGCCAGAAGAAAGGCCCUUGGCAGCUUGUAUUUAGUGUGGGUUUGUUUGUUC | 23.4 | 54.9 | – | –
AAUAACAUGAGGAUCACCCAUGUAAAAGAUACCAGAGUGAUGAUCCUCCCUUGGCAGCUUAAUAACGCUAUUGAUUACAAUAGCG | – | – | 46.4 | 108
AAACUGGGUGUAAAAUAAAUAAUCACUGAUACCAGACUAUGAGAUGUCCCUUGGCAGCAGAAACAUGAGGAUCACCCAUGUAAUA | 17.9 | 21.2 | – | –
UUUUUUAUUAUGGCGUAUCGGAAAACCGAUACCAGUACAGAAAUGUACCCUUGGCAGCGGCGUUUUACAUGAGGAUCACCCAUGU | 13.9 | 20.1 | – | –
AUAGUCUAGAGUGAUACCAGACUACAUGAGGAUCACCCAUGUAUCUUUUGGUUAUCAUGUGUCCCUUGGCAGCACGCAUGUAUAG | 10.1 | 24.5 | – | –
ACAUGAGGAUGGGAUACCAGAUACAUGAGGAUCACCCAUACAUGAGGAUCACCCAUGUCCGUCCCUUGGCAGCCCAACAUGAGGA | 169 | 506 | – | –
UCGUGUGUUUCGGAUACCAGUGUGGUCGAUACAUGAGGAUCACCCAUGUUAGAGGAGGUACACCCUUGGCAGCCGGCUGUUGCGG | – | – | 108 | 51.1
AUGUCGUUGAAUAUAGCGGCUUGGUGUGAUACCAGAAUGAUCUAAUUCCCUUGGCAGCAUUACAUGAGGAUCACCCAUGUUUAGG | – | – | 25.2 | 29.2
GAGUUCCUGAGAGAUACCAGUGAGGCCACAUGAGGAUCACCCAUGUCCCUCACUCCGGCCCACCCUUGGCAGCUCGAAAGAUAUU | 10.9 | 68.1 | – | –
UCACGUGGGAAUGAUACCAGCCACAUGAGGAUCACCCAUGUGCAUGGUGUGAGCUUCACGGGCCCUUGGCAGCAUUUCAAGUCGC | 48 | 69.5 | – | –
AUCGUACCUGGUGAUACCAGCAAGUGAUUAUAACAUGAGGAUCACCCAUGUAAUCAGUGAUGCCCUUGGCAGCAUAAUCGGUACA | – | – | 26.3 | 21.3

Sequence | apparent Kd [1] [nM] | apparent Kd [2] [nM] | apparent Kd [3] [nM] | apparent Kd [4] [nM]
UUUUUCGCGUUUGAUACCAGCAGAGUUGUUCUGGUCUGGUACAUGAGGAUCACCCAUGUCUGCCCUUGGCAGCAAACGGGAGAAG | 11.5 | 14.7 | – | –
AACAAUGCACAUGAGGAUCACCCAUGUGAUACCAGCCGCAACAUAGGCCCUUGGCAGCAUGUGGGUAUAGAACGAUUUGGCUGAA | 45.9 | 78.3 | – | –
AAUUUGUCGGGUGAUACCAGCCUCGGCGCAUCUCGCGCUGAACAUGAGGAUCACCCAUGUGGCCCUUGGCAGCACAUGACAAAUC | – | – | 554 | 37.3
CCUGCGUUUCUUUUCUUUCGCAGGAAUGAUACCAGUAGGGAAACCUACCCUUGGCAGCAUGGGACAUGAGGAUCACCCAUGUUAU | – | – | 350 | 55.1
CAGCACAUGAGGAUCACCCAUGUGAGGGAUACCAGCUCAGGCGUGGGCCCUUGGCAGCUCUCUGGCUGACGAAAGUCAGCCUGUG | – | – | 13.2 | 16.7
AGUACUCGAACGGAUACCAGCCGGACAUGAGGAUCACCCAUGUCCUACCAUGUCUCGGUUGGCCCUUGGCAGCCGUUCGUGUACA | – | – | 83.4 | 234
UAUAUAUAUAUGGAUACCAGCAGAGAAAACGUUUAUCCUAACAUGAGGAUCACCCAUGUAUGCCCUUGGCAGCUGUGUAUAUAUA | 22.2 | 26.8 | – | –
AGCGAGAUCCGUGAUACCAGCUACAUGAGGAUCACCCAUGUGAGCGCGAAAGUGCUGUGUAGCCCUUGGCAGCACAGUGGAUCUC | 10 | 43.2 | – | –
CGAAUACGAAUUGAUACCAGCAUGUUAACAUGAGGAUCACCCAUGUUAAGGAUAACAUAAUGCCCUUGGCAGCAACGUAAAUUCG | – | – | 19.4 | 13.4
GGGUAAGAUCCGGAUACCAGCGAACAUGAGGAUCACCCAUGUGAAAUAAGAUAGAAUAAACGCCCUUGGCAGCCGAAAUAGAGUU | – | – | 77.3 | 30.1
AUUCAUAAUUGGGUAAAUGGAUAGAGUGAUACCAGUCAUAUACAUGACCCUUGGCAGCACAAGGACAUGAGGAUCACCCAUGUCA | – | – | 24.2 | 16.3
CAGAGCUACCGGGAUACCAGAAAUGGUAUUCCUUAAUUUCUUACAUGAGGAUCACCCAUGUUCCCUUGGCAGCUUGGUAGCUCUG | 86.4 | 385 | – | –
GCAUGCGAUACCGAUACCAGCUACUCCAUGGCGCUCCACAUGAGGAUCACCCAUGUAAAUAGCCCUUGGCAGCGGUAUUGAGAUG | 22.7 | 315 | – | –
ACAUGAGGAUCACCCAUGUUCCUCAUUGAUACCAGUGAAUUUAGACGCCCUUGGCAGCGAGUUUUUUUAGAAGAAGUUUUUUUUU | 782 | 1070 | – | –
ACUCUGUCGGGUGAUACCAGCCUCGGCACAUCUCGCGCCGAACAUGAGGAUCACCCAUGUGGCCCUUGGCAGCACAUGACAAAUC | – | – | 328 | 83.1
UUAUUUAUAAUGGAUACCAGUGCUGUGGCCCGGCAUCCUGACAUGAGGAUCACCCAUGUGUACCCUUGGCAGCUGUUAUGGGUUU | 22.6 | – | – | –
AAUAAUCUAGGUGAUACCAGCUCAACAUGAGGAUCACCCAUGUACUCAUGUAGAGUUGAGAGCCCUUGGCAGCACCUAGAUAAUA | – | – | 553 | 74.9
UAACAUGAGGAUCACCCAUGUAUAGUCGAUACCAGCUCAAGGGAGAGCCCUUGGCAGCGACACUGGUAUCCAUGGGUGUGGAUAC | – | – | 82.3 | 81.3
UCGUGUAUAUCGGAUACCAGUGAAAACGAUACAUGAGGAUCACCCAUGUGAGUUGAUGUACACCCUUGGCAGCUGUAUAUAUCUA | – | – | 19.3 | –
UUAGAUAUGACAGAUACCAGCGUGUUGUAGAACAUGAGGAUCACCCAUGUAGUGAUCAAGCGCCCUUGGCAGCUGGUAUGUUUGG | – | – | 170 | 221
UAUAUAUAUAGGGAUACCAGCAGAGAAAACGUUUAUCCUAACAUGAGGAUCACCCAUGUAUGCCCUUGGCAGCUUUAUAUAUAUA | 22.9 | 31.2 | – | –
AAGGUGAUCCCAGAUACCAGCUCAACAUGAGGAUCACCCAUGUACGGGACGAAAGUCCCGGGCCCUUGGCAGCUGGGUUGCCAAG | – | – | 193 | 123
AUAUGAUCAUAGGAUACCAGAAAUGGUAUUCCUUUAUUUCUUACAUGAGGAUCACCCAUGUUCCCUUGGCAGCUUAUGAUCAUAU | 126 | 115 | – | –
AGUGUUAUAACUGAUACCAGACUUUUGCUUAUACAUGAGGAUCACCCAUGUAAAAUGGUUGUCCCUUGGCAGCAGAAGUUACACA | – | – | 69.1 | 327
ACAUGAGGAUCACCCAUGUCUGCCUCGGAUACCAGCGGAAGAAAACGCCCUUGGCAGCCGAACAUGAGGAUCACCCAUGUAGGCU | – | – | 48.2 | 56.8
AGCGAUAUGCAUGAUACCAGCUACAUGAGGAUCACCCAUGUGCGUCAGAAAUGACUGUGUAGCCCUUGGCAGCAUAGAGCAUGUA | 37.4 | 73.6 | – | –
